Measurements published in ChEMBL document CHEMBL1126613, “Centrally acting serotonergic agents. Synthesis and structure-activity relationships of C-1- or C-3-substituted derivatives of 8-hydroxy-2-(di-n-propylamino)tetralin” (J Med Chem, 1993).
“And” between values parts separate entries of the source, which are not always exact repeats. Identical values can stand only once.

Tests used:
Mus musculus [1] = assay: Tested in vivo for the maximum temperature decrease in mouse hypothermia assay.; assay type: functional
How it was run: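 CF-1 mice (18-22 g, 4 per dose), dosed sc or orally. Rectal temperature measured before dosing and 20 min after. The mean maximum temperature drop (°F) at 20 min after any dose is recorded as an efficacy index.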

Mus musculus [2] = assay: Behavioral time in mouse face to face assay at 3.5 umol/kg administered perorally; assay type: functional
How it was run: (§1)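 Male CF-1 mice (Charles River, 19-29 g), 8 pairs per dose, dosed sc, ip or orally in 0.25% methylcellulose or 0.1% citric acid; 30 min absorption housed with familiar partner. Pairs from different home cages placed in small litter-floored cage; face-to-face interaction duration scored visually for 3 min. Wilcoxon rank sum (two-tailed) vs daily control, p < 0.05.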

Mus musculus [3] = assay: Behavioral time in mouse isolation-induced aggression assay at 35 umol/kg administered perorally (*P<0.05); assay type: functional
How it was run: (§2)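 Male CF-1 mice. Residents were isolated singly for at least 1 month; group-housed intruders were kept 4-6/cage. Mice weighed 28-30 g at first test. Residents got drug ip or orally in 0.25% methylcellulose or 0.1% citric acid 30 min before an untreated intruder was introduced. Latency to fighting was recorded, capped at 600 s. Dosing was blind, 6/group (vehicle n = 12), Wilcoxon rank sum.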

Mus musculus [4] = assay: (§3) Behavioral time in mouse isolation-induced aggression assay at 0 umol/kg administered intraperitoneally; assay type: functional; how it was run: as §2
Mus musculus [5] = assay: Behavioral time in mouse isolation-induced aggression assay at 0 umol/kg administered perorally; assay type: functional; how it was run: as §2
Mus musculus [6] = assay: Behavioral time in mouse face to face assay at 35 umol/kg administered perorally; assay type: functional; how it was run: as §1
Mus musculus [7] = assay: Behavioral time in mouse isolation-induced aggression assay at 11 umol/kg administered intraperitoneally (*P<0.05); assay type: functional; how it was run: as §2
Mus musculus [8] = assay: Behavioral time in mouse face to face assay at 0 umol/kg administered perorally; assay type: functional; how it was run: as §1
Mus musculus [9] = assay: Behavioral time in mouse isolation-induced aggression assay at 3.5 umol/kg administered perorally; assay type: functional; how it was run: as §2
Mus musculus [10] = assay: Behavioral time in mouse isolation-induced aggression assay at 11 umol/kg administered perorally; assay type: functional; how it was run: as §2
Mus musculus [11] = assay: Behavioral time in mouse face to face assay at 11 umol/kg administered perorally; assay type: functional; how it was run: as §1
Mus musculus [12] = assay: Tested in vivo for the effective dose administered orally in mouse hypothermia assay; assay type: functional; conditions: po
How it was run: (§4)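 Charles River CF-1 mice (18-22 g, 4 per dose), housed individually 20 min before testing. Rectal temperature taken before dosing and 20 min after (sc 0.1 mL; oral 0.2 mL by gavage needle). A drop of ≥2 °F counted as positive. Doses started at 30 mg/kg and fell by half-log until 0/4 responded.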

Mus musculus [13] = assay: Behavioral time in mouse isolation-induced aggression assay at 3.5 umol/kg administered intraperitoneally (*P<0.05); assay type: functional; how it was run: as §2
Mus musculus [14] = assay: In vivo effective dose administered subcutaneously in mouse hypothermia assay.; assay type: functional; conditions: sc; how it was run: as §4
Rattus norvegicus [15] = assay: Effect on the synthesis rate of 5 HTP accumulation at the dose of 9.7 uM/kg in the rat ventral limbic brain region; assay type: functional, Limbic system
How it was run: (§5)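 Male Sprague-Dawley rats dosed sc with drug or vehicle at time zero. NSD 1015 (100 mg/kg ip) given 15 min later to block aromatic decarboxylase. Brain DOPA and 5-HTP measured by electrochemical detection with peak integration. Expressed as percent change from NSD 1015 plus saline controls. Control and test groups N = 6 each, compared by unpaired t test.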

Rattus norvegicus [16] = assay: Effect on the synthesis rate of dopamine (DOPA) accumulation at the dose of 9.7 umol/kg in the rat ventral limbic brain region; assay type: functional, Limbic system; how it was run: as §5
Rattus norvegicus [17] = organism: Rattus norvegicus; assay: Effect on the synthesis rate of dopamine (DOPA) accumulation at the dose of […] in the rat ventral limbic brain region; assay type: functional, Limbic system
Felis catus [18] = assay: Maximum decrease on arterial blood pressure at 1 mg/kg; assay type: functional
How it was run: (§6)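 Adult cats (2.5-4.0 kg) anesthetized with ketamine 11 mg/kg im, then chloralose 80 mg/kg iv. Femoral artery cannulated for blood pressure, femoral vein for drug. Ventilated, paralyzed with gallamine 4 mg/kg iv, rectal temperature held at 37-38 °C. Cumulative iv doses given at 20-min intervals. Maximum decrease reported following a 1 mg/kg iv dose.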

Rattus norvegicus [19] = organism: Rattus norvegicus; assay: Effect on the synthesis rate of 5 HTP accumulation at the dose of […] in the rat ventral limbic brain region; assay type: functional, Limbic system
Felis catus [20] = organism: Felis catus; assay: Dose at which the SND has been reduced to 50% of the pretreatment value; assay type: functional
How it was run: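 Adult cats (2.5-4.0 kg), ketamine 11 mg/kg im then chloralose 80 mg/kg iv, ventilated, gallamine-paralyzed, rectal temperature 37-38 °C. Sympathetic nerve discharge quantified by cumulative integration. Cumulative iv doses were given at 20-min intervals. Value is the dose reducing discharge to 50% of pretreatment.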

Felis catus [21] = assay: (§7) Dose on arterial blood pressure (BP) in anesthetized cat; assay type: functional; how it was run: as §6
Rattus norvegicus [22] = assay: Effect on the synthesis rate of dopamine (DOPA) accumulation at the dose of 10 umol/kg in the rat ventral limbic brain region; assay type: functional, Limbic system; how it was run: as §5
Rattus norvegicus [23] = assay: Effect on the synthesis rate of 5 HTP accumulation at the dose of 10 umol/kg in the rat ventral limbic brain region; assay type: functional, Limbic system; how it was run: as §5
Rattus norvegicus [24] = assay: Effect on the synthesis rate of dopamine (DOPA) accumulation at the dose of 0.3 umol/kg in the rat ventral limbic brain region; assay type: functional, Limbic system
How it was run: (§8)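 Male Sprague-Dawley rats were given test drug or vehicle sc at time zero, then NSD 1015 (100 mg/kg ip) 15 min later. DOPA and 5-HTP were measured electrochemically by peak integration. Results are expressed as percent change from NSD 1015 plus saline controls. Groups of 6 vs control 6, unpaired t test.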

Mus musculus [25] = assay: Behavioral time in mouse face to face assay at 30 umol/kg administered subcutaneously (*P<0.05); assay type: functional
How it was run: (§9)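 Male CF-1 mice (19-29 g), 8 pairs per dose, dosed sc, ip or orally in 0.25% methylcellulose or 0.1% citric acid. Pairs from the same home cage are held together for 30 min. Pairs from different cages are then placed in a small litter-floored cage, and face-to-face interaction is timed visually for 3 min. Comparison with the daily control by two-tailed Wilcoxon rank sum, p<0.05.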

Rattus norvegicus [26] = assay: Effect on the synthesis rate of 5 HTP accumulation at the dose 0.3 umol/kg in the rat ventral limbic brain region; assay type: functional, Limbic system; how it was run: as §8
Mus musculus [27] = assay: Behavioral time in mouse isolation-induced aggression behavioral assay at 30 umol/kg administered intraperitoneally (*P<0.05); assay type: functional
How it was run: (§10)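 Isolated male CF-1 resident mice, housed singly ≥1 month and weighing 28-30 g at testing, were dosed ip or orally in 0.25% methylcellulose or 0.1% citric acid. Dosing was blind, 6 per group (n=12 vehicle). After 30 min an untreated group-housed intruder was introduced. Latency to fighting was recorded, capped at 600 s. Residents rested ≥3 days before reuse. Wilcoxon rank sum.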

Felis catus [28] = organism: Felis catus; assay: Maximum decrease observed; assay type: functional; parameters: unit not given here
Mus musculus [29] = assay: Behavioral time in mouse face to face assay at dose of 0 umol/kg administered; assay type: functional; how it was run: as §9
Mus musculus [30] = assay: Behavioral time in mouse isolation-induced aggression assay 0.3 umol/kg administered intraperitoneally; assay type: functional; how it was run: as §10
Rattus norvegicus [31] = assay: Effect on the synthesis rate of 5 HTP accumulation at the dose of 3.0 umol/kg in the rat ventral limbic brain region (*P<0.05); assay type: functional, Limbic system; how it was run: as §8
Mus musculus [32] = assay: as §3; assay type: functional; how it was run: as §10; remark: listed apart in the source
Mus musculus [33] = assay: Behavioral time in mouse isolation-induced aggression assay 0 umol/kg administered intraperitoneally; assay type: functional; how it was run: as §10
Mus musculus [34] = assay: Behavioral time in mouse isolation-induced aggression assay at 0.9 umol/kg administered intraperitoneally; assay type: functional; how it was run: as §10
Mus musculus [35] = assay: Behavioral time in mouse face to face assay at 3.0 umol/kg administered subcutaneously; assay type: functional; how it was run: as §9
Mus musculus [36] = assay: Behavioral time in mouse isolation-induced aggression assay at 3.0 umol/kg administered intraperitoneally (*P<0.05); assay type: functional; how it was run: as §10
Mus musculus [37] = assay: Behavioral time in mouse face to face assay at 30 umol/kg administered subcutaneously; assay type: functional; how it was run: as §9
Felis catus [38] = assay: as §7; assay type: functional; remark: listed apart in the source
Rattus norvegicus [39] = assay: Effect on the synthesis rate of dopamine (DOPA) accumulation at the dose of 3.0 umol/kg in the rat ventral limbic brain region; assay type: functional, Limbic system; how it was run: as §8
Mus musculus [40] = assay: Behavioral time in mouse isolation-induced aggression behavioral assay at 9.1 umol/kg administered intraperitoneally (*P<0.05); assay type: functional; how it was run: as §10

SMILES: CCCN[C@@H]1CCc2cccc(O)c2[C@@H]1CCC
- TMP.decrease (Mus musculus [1]): 10.4 degrees F and 7.5 degrees F
- Time (Mus musculus [2]): 1.1 s
- Time (Mus musculus [3]): 54 s
- Time (Mus musculus [4]): 8 s
- Time (Mus musculus [5]): 11 s
- Time (Mus musculus [6]): 1.1 s
- Time (Mus musculus [7]): 125 s
- Time (Mus musculus [8]): 1.1 s
- Time (Mus musculus [9]): 28 s
- Time (Mus musculus [10]): 146 s
- Time (Mus musculus [11]): 1.3 s
- ED50 (Mus musculus [12]): 46 µmol/kg
- Time (Mus musculus [13]): 97 s
- ED50 (Mus musculus [14]): 6.1 µmol/kg

SMILES: CCCN[C@@H]1CCc2cccc(OC)c2[C@@H]1CC1CC1
- TMP.decrease (Mus musculus [1]): 7.4 degrees F
- Change (Rattus norvegicus [15]): -25.8%
- Change (Rattus norvegicus [16]): 5%
- ED50 (Mus musculus [14]): 31 µmol/kg

SMILES: CCC[C@H]1c2c(cccc2OC)CC[C@H]1N(CCC)CCC
- TMP.decrease (Mus musculus [1]): 2.8 degrees F
- Change (Rattus norvegicus [17]): -14%
- Max decrease (Felis catus [18]): 87
- Change (Rattus norvegicus [19]): -3.9%
- ED50 (Felis catus [20]): > 2.94 µmol/kg
- Max decrease (Felis catus [21]): 137
- ED50 (Mus musculus [14]): 51 µmol/kg

SMILES: C=CC[C@@H]1c2cccc(OC)c2CC[C@H]1NCCC (relative stereo)
- Change (Rattus norvegicus [22]): -15%
- Change (Rattus norvegicus [23]): 2.7%

SMILES: CCCN(CCC)C1CCc2cccc(O)c2C1 (centres undefined) [8-OH-DPAT]
- Change (Rattus norvegicus [24]): 16%
- TMP.decrease (Mus musculus [1]): 7.2 degrees F and 7.5 degrees F
- Time (Mus musculus [25]): 4.4 s
- Change (Rattus norvegicus [26]): -37%
- Time (Mus musculus [27]): 351 s
- Max decrease (Felis catus [18]): 57
- Max decrease (Felis catus [28]): 2
- Time (Mus musculus [29]): 1.1 s
- Time (Mus musculus [30]): 11 s
- Change (Rattus norvegicus [31]): -48%
- Time (Mus musculus [32]): 177 s
- Time (Mus musculus [33]): 6 s
- ED50 (Felis catus [20]): 0.03 µmol/kg
- Time (Mus musculus [34]): 20 s
- Time (Mus musculus [35]): 1.6 s
- ED50 (Mus musculus [12]): 9.7 µmol/kg
- Time (Mus musculus [36]): 310 s
- Time (Mus musculus [37]): 5 s
- BP (ED50) (Felis catus [38]): 66%
- Change (Rattus norvegicus [39]): 3.2%
- Time (Mus musculus [40]): 437 s
- ED50 (Mus musculus [14]): 1 µmol/kg
